Shown are actives, neighbours in structure and some others; about 1.9% of the full set was active somewhere.
M4 PAM = positive allosteric modulators of human muscarinic M4 receptor; CHO-K1 hM4/Gqi5, Fluo-8 calcium fluorescence, ACh EC20; 0% = ACh EC20, 100% = maximal ACh; 0.4% of 360,000 active; activation, % at 3 µM; P08173; AID 624126;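 active means activation above its plate's cutoff, the mean activation of sample wells plus 3 SD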
Target sequence (P08173 whole entry, looked up): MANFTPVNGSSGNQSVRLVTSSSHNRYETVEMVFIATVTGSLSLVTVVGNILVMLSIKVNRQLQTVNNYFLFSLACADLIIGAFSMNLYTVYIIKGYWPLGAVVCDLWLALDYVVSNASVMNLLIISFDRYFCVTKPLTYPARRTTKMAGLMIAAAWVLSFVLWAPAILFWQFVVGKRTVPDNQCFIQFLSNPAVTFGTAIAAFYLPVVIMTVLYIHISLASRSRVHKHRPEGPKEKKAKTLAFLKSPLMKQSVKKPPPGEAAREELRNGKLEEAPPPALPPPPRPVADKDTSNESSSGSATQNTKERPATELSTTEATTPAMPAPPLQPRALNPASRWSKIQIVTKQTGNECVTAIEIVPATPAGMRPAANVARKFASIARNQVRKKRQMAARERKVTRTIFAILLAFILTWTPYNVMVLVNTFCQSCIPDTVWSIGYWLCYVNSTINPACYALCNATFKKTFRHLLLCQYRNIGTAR
M5 ag = agonists of human muscarinic M5 receptor (CHRM5). CHO-K1 hM5 cells, Fluo-8 calcium fluorescence; 0% DMSO wells, 100% maximal acetylcholine response. activation, % at 3 µM. 0.19% of 360,000 active. AID 624037;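 active means activation above the run's mean over test compounds plus 3 SD, cut at about 23% in these data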;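 further: signal is peak over basal fluorescence ratio across the kinetic read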
CHRM4 antagonist = CHRM4 antagonism in calcium assay. 0.73% of 360,000 active. P08173. inhibition, % at 3 µM. CHO-hM4 cells, ACh EC80, Fluo-8 calcium fluorescence;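 active means inhibition above its plate's cutoff, the mean inhibition of sample wells plus 3 SD, cut at about 27% in these data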;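 further: 0% = acetylcholine EC80 with DMSO and 100% = DMSO without agonist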
CHRM4 agonist = agonists of human muscarinic M4 receptor (CHRM4) | activation, % at 3 µM | CHO-K1 hM4/Gqi5, Fluo-8 calcium fluorescence; vehicle 0%, full acetylcholine response 100% | 0.14% of 360,000 active;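 active means activation above the run mean over all test wells plus 3 SD, cut at about 32% in these data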;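 further: peak over basal fluorescence ratio per well then scaled between controls; 0% = DMSO wells and 100% = acetylcholine at EC100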
M5 PAM = CHRM5 positive allosteric modulation; P08912; CHO-K1 hM5, Fluo-8 calcium, ACh EC20 PAM; 0% = ACh EC20, 100% = ACh EC100; activation, % at 3 µM; 0.3% of 360,000 active; AID 624038;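 active means activation above the run cutoff, the mean activation of all test compounds plus 3 SD, cut at about 18% in these data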
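Assay system – human M5 receptor in CHO-K1 cells · Read-out – % activation, ACh-normalized · Technique – Fluo-8 calcium fluorescence · Dosing – single-point, 3 µM nominal · Incubation – Fluo-8 loading 80 min at 37 °C plus 30 min room temperature · Repeats – singlicate, one well per test compound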
CHRM5 antagonist = antagonists of human muscarinic M5 receptor (CHRM5); P08912; CHO-hM5 cells, Fluo-8 calcium fluorescence, ACh EC80; inhibition, % at 3 µM; 0.59% of 360,000 active;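 active means inhibition above a per-plate cutoff, the mean of that plate's test compounds plus 3 SD, cut at about 27% in these data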;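 further: 0% = acetylcholine EC80 with DMSO and 100% = DMSO without agonist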
Starred values were filed as active, the others as inactive.

SMILES	M4 PAM	M5 ag	CHRM4 antagonist	CHRM4 agonist	M5 PAM	CHRM5 antagonist
NS(=O)(=O)c1ccc(-c2ccc(/C=N/Nc3ccc(C(=O)O)cc3)o2)cc1	10	-1	-2	1	-6	6
O=C(NC1CCCC1)c1ccc2c(c1)N(Cc1ccccc1)CCS2	2	-1	-14	3	18*	-15
Fc1ccccc1CNc1nc(-c2cccnc2)nc2ccccc12	-9	-5	-18	15	-8	11
CCCCCCCCCC[N+](C)(C)CC/C=C1/c2ccccc2Sc2ccc(Cl)cc21	-20	-8	41*	-1	-19	60*
C/C(=N\NC(=O)COc1ccc(C)cc1C(C)C)c1ccc(-n2ccnc2)cc1	-5	-1	48*	1	1	4
COc1cccc(CNc2nc(NCC3CC3)nc3ccsc23)c1	-13	4	8	21	-16	31*
CC(C)CCn1nc(C(=O)OCC(=O)NC(C)c2ccccc2)c2ccccc2c1=O (stereo not drawn)	-1	-3	1	0	2	29*
NC(=O)c1c(NC(=O)COC(=O)c2ccc(O)c(Cl)c2)sc2c1CCCC2	0	9	-5	0	13	4
Cc1ccc(-c2nc3c4ccccc4ccn3c2Cc2ccccc2C(F)(F)F)cc1	-2	-4	-7	-1	-2	-10
CS/C(=N/S(=O)(=O)c1ccc(C)cc1)c1ccccc1	24*	1	-7	2	9	-3
CC(=O)Nc1ccc(NC(=O)C(C)OC(=O)C2CCN(S(=O)(=O)c3ccc4c(c3)OCCO4)CC2)cc1 (stereo not drawn)	2	2	4	0	1	1
Cc1ccc(Oc2ccc(OCC(=O)Nc3ccncc3)cc2)cc1	-13	6	18	12	-12	34*
O=C(NCCc1ccccc1)C(=O)c1cn(CC(=O)N2CCCC2)c2ccccc12	7	-3	5	5	-10	27*
CCOC1=C2CN(S(=O)(=O)c3ccc(C)cc3)[C@@H](c3cccs3)C[C@H]2[C@H]2C(=O)N(c3ccccc3)C(=O)[C@H]2C1	3	3	-8	0	3	-1
CC1(C(=O)NS(=O)(=O)c2ccc(Cl)cc2)CCN1C(=O)c1ccc(C2CCCCC2)cc1 (stereo not drawn)	3	-2	-22	1	0	-5
CCOC(=O)c1ccc(NC(=O)Nc2nc3ccccc3s2)cc1	-15	0	61*	1	-12	6
CCOC(=O)c1sc(NC(=O)Nc2ccc(Cl)cc2)cc1C	-16	7	33*	17	-27	38*
O=C(Nc1ccccc1)C1=C(Nc2ccccc2)CSC1	2	1	-1	1	1	-3
CN(CC(=O)NCc1ccco1)CC(=O)Nc1c(Cl)cccc1Cl	13	5	-12	2	18*	-8
CCOC(=O)Cn1ncc2c3ccccc3n(CC(=O)OCC)c2c1=O	-1	1	1	0	-3	11
Fc1ccccc1CNc1ncnc2sccc12	-6	4	16	11	-6	7
O=C(O)c1cccc(Cn2c(Cl)c(/C=N/NC(=O)c3cccc(O)c3)sc2=O)c1	12	5	33*	0	6	-16
CCC(CO)NCC(O)COCc1ccc2c(c1)OCO2 (stereo not drawn)	20*	-4	-13	1	0	-1
O=C(Nc1ccccn1)c1ccc2ccccc2c1O	-2	11	-2	2	19*	-12
COc1cc(/C=C/C(=O)OCC(=O)Nc2ccc([N+](=O)[O-])cc2)ccc1O	-11	38*	2	39*	-18	5
SMILES	M4 PAM	M5 ag	CHRM4 antagonist	CHRM4 agonist	M5 PAM	CHRM5 antagonist
Cc1csc(NC(=O)c2cc(-c3ccccc3)nc3ccccc23)n1	-14	-1	3	9	-18	28*
COC(=O)c1ccccc1NC(=O)CSc1nc(C)cc(C)n1	-3	4	-8	1	12	-18
COc1ccc(CN([C@H](CO)CC(C)C)S(=O)(=O)N(Cc2ccccc2)[C@H](CO)CC(C)C)cc1	-10	-1	41*	17	-32	18
COc1cc(/C=C2\SC(=Nc3ccccc3)N(CCc3c[nH]c4ccccc34)C2=O)ccc1OC(C)C(=O)O (stereo not drawn)	6	-3	0	1	-1	3
Clc1cccc(NCc2ccccc2)n1	22*	-5	0	4	-1	7
O=C(Nc1ccccc1)C1CCCN(C(=O)c2ccc(Cl)cc2)C1 (stereo not drawn)	3	6	-11	4	0	-11
CC(=O)Nc1ccc(S(=O)(=O)Nc2ccccc2C(=O)N2CCCCCC2)cc1	-3	1	4	1	-2	3
CC(C)(C)C(=O)Nc1cccc(-c2nc3ccccc3c(=O)o2)c1	3	5	-7	-2	0	1
CCn1c(=O)c2cc(C(=O)NCCN3CCOCC3)sc2c2ccccc21	-17	0	76*	3	-13	7
CC(=O)N1CC2([N+](=O)[O-])CN(C(C)=O)CC([N+](=O)[O-])(C1)C2(C)C	20*	2	-2	0	10	-9
CCCCC1=C(C(=O)OCC)C(C(=O)OCC)Oc2ccccc21 (stereo not drawn)	3	-3	-15	-2	-5	-7
COCCNc1oc(COc2cccc(C)c2)nc1C#N	4	-3	-10	0	24*	8
Cc1cccc(C)c1NC(=O)COC(=O)CCc1c[nH]c2ccccc12	3	2	-2	2	-6	3
Cc1ccc(-n2c(SCC(N)=O)nnc2-c2ccc(S(=O)(=O)N3CCCCC3)cc2)c(C)c1	-36	-4	99*	12	-17	19
S=C(Nc1ccc(Cl)c(Cl)c1)NC1CCCCC1	-10	3	15	18	-23	29*
Cc1noc(C)c1CSCC(=O)N(CC(C)C)c1c(N)n(Cc2ccccc2)c(=O)[nH]c1=O	8	0	-9	0	-4	7

Screening data (PubChem)
